Experimental data from different studies.
Each line is one published result; the experiments were not run side by side.
Target: Homeodomain-interacting protein kinase 3 (HIPK3, Homo sapiens, UniProt Q9H422)
Observed: enzyme activity
Action: inhibitor

`O=C(O)c1ccc2c(c1)nc(Nc1ccc(F)c(Cl)c1)c1ncncc12` has a remaining activity of 12% (radiometric; 1 µM).
With `COc1cc(Cl)c(C(=O)N[C@@H](CN[C@H]2CC[C@@H](N)CC2)Cc2ccc(C#N)cc2)cc1-c1ccc(CN[C@H](C)c2ccc(C)cc2)o1` the remaining activity was 96% (1 µM).
`O=C(Nc1cnn(-c2csc(C(=O)NC3COC3)c2)c1)Nc1ccccc1Cl` has a remaining activity of 97.6% (5 µM).
`CCN(CC)c1ccc(C2=NNC(=O)CC2C)cc1[N+](=O)[O-]` (stereo not shown) has a remaining activity of 40% (10 µM).
`O=C(O)c1ccc2c(c1)nc(NCCc1ccccc1)c1ccncc12` gave a remaining activity of 8% (radiometric; 1 µM).
The remaining activity of `Oc1cccc(-c2nc(N3CCOCC3)c3oc4ncccc4c3n2)c1` is reported as 82% (10 µM).
The remaining activity of `O=C(O)c1ccc2c(c1)nc(NCc1ccccc1)c1ncncc12` is reported as 52% (radiometric; 1 µM).
For `CCCOc1ccc(OC)c(F)c1C(=O)c1ccc(C(=O)N[C@@H]2CNC[C@H]2NC(=O)c2ccc3[nH]ncc3c2)cc1`, the remaining activity was 97% (10 µM).
`FC(F)c1nc2ccccc2n1-c1nc(N2CCOCC2)nc(N2CCOCC2)n1` has a remaining activity of 98% (10 µM).
For `O=C(O)c1ccc2c(c1)nc(NCCc1cccc(Cl)c1)c1ncncc12`, the remaining activity was 38% (radiometric; 1 µM).
For `CC(C)(C)c1nc(-c2cccc(NS(=O)(=O)c3c(F)cccc3F)c2F)c(-c2ccnc(N)n2)s1`, the remaining activity was 99% (radiometric; 1 µM).
For `Cc1sc(C(=O)NC2COC2)cc1-n1cc(NC(=O)Nc2c(F)cccc2Cl)cn1`, the remaining activity was 88.5% (10 µM).
`Cc1cnc(NC2CCOCC2)nc1-n1cnc(C(=O)NC(CN)c2cc(F)cc(Cl)c2)c1` (stereo not shown) has a remaining activity of 94% (radiometric; 1 µM).
`COc1cc(Nc2cnc(C#N)c(O[C@H](C)CN(C)C)n2)ncc1-c1cnn(C)c1` gave a remaining activity of 96% (radiometric; 1 µM).
For `CC(C)(C)c1nc2c(s1)c1nc(N)ncc1c1ccc(NS(=O)(=O)c3c(F)cccc3F)c(F)c12`, the remaining activity was 96% (radiometric; 1 µM).
`O=C(O)c1ccc2c(c1)nc(Nc1ccc(F)c(Cl)c1)c1ccncc12` gave a remaining activity of 5% (radiometric; 1 µM).
With `CC(C)(O)[C@H]1CC[C@H](Nc2ccc3ncc(-c4cccc(C(F)(F)F)c4)n3n2)CC1` the remaining activity was 78.4% (1 µM).
`Cc1ccc(C(=O)Nc2ccc(CN3CCN(C)CC3)c(C(F)(F)F)c2)cc1C#Cc1cnc2cccnn12` gave a remaining activity of 93% (23.5 nM).
`O=C(O)c1ccc2c(c1)nc(Nc1ccc3ccccc3c1)c1ccncc12` gave a remaining activity of 7% (radiometric; 1 µM).
